The values that follow come from ChEMBL document CHEMBL1770055, “Regioselective one pot synthesis of 3,3'-diindolylethylene derivatives and study of their cytotoxic activity” (Bioorg Med Chem Lett, 2011).

pIC50: −log10 of the molar value. Where only a bound is given, the exact number is not on record here.

Test [1] relates to U-937. The experiment in a line: Cytotoxicity against human U937 cells assessed as cell growth inhibition after 48 hrs by MTS-PMS assay. It counts as functional, cell-based. Conditions: U-937, 48 h. In short, it runs like this:
(§1)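 Cells seeded at 5 × 10^4 per 200 µl and exposed to compounds at 0–100 µM, in triplicate, for 48 h at 37 °C, 5% CO2. MTS (2.0 mg/ml) and PMS (0.92 mg/ml) were mixed 10:1 and added, followed by 3 h at 37 °C. Absorbance (formazan) was read at 490 nm. Viability is expressed as % of untreated. IC50 was obtained by graphic extrapolation.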
In general terms: Formazan colour is commonly taken as a measure of viable cells.

The test system of a further test is K562. The experiment in a line: Cytotoxicity against human K562 cells assessed as cell growth inhibition after 48 hrs by MTS-PMS assay. It counts as functional, cell-based. The settings on record: K562, 48 h. In short, it runs like this: as §1
Test [2] concerns U-937. The test is described as follows: Induction of apoptosis in human U937 cells assessed as late apoptotic cells at 13.06 uM after 8 hrs using annexin V/propidium iodide staining by flow cytometry (reference value: 5.83%). The class given is functional.
The subject of test [3] is U-937. The test is described as follows: Induction of apoptosis in human U937 cells assessed as pre-necrotic cells at 13.06 uM after 8 hrs using annexin V/propidium iodide staining by flow cytometry (reference value: 0.30%). The class given is functional. For orientation: A flow cytometer gives signals particle by particle.
Test [4] has as its system U-937. The test is described as follows: Induction of apoptosis in human U937 cells assessed as apoptotic cells at 13.06 uM after 8 hrs using annexin V/propidium iodide staining by flow cytometry (reference value: 2.42%). The class given is functional.

As usually defined, the pIC50 is −log10 of the IC50, conventionally taken in molar units. For the compound `C=C(c1c(-c2ccc(Cl)cc2Cl)[nH]c2ccccc12)c1c(-c2ccc(Cl)cc2Cl)[nH]c2ccccc12`, the pIC50 in the test on U-937 [1] and in the test on K562 was below 4.00 throughout.

As to `C=C(c1c(-c2cccc(Br)c2)[nH]c2ccccc12)c1c(-c2cccc(Br)c2)[nH]c2ccccc12`, the pIC50 in the test with U-937 [1] and with K562 was below 4.00 in each case.

Take `ClC=C(c1c(-c2ccccc2)[nH]c2ccccc12)c1c(-c2ccccc2)[nH]c2ccccc12`: the Activity in the test on U-937 [2] is 11.68%; in the test with U-937 [3] it was 1.3%; with U-937 [4] it was 41%. The pIC50 was 4.88 in the test with U-937 [1] and 4.74 in the test on K562.

As to `C=C(c1c(-c2ccccc2OC)[nH]c2ccccc12)c1c(-c2ccccc2OC)[nH]c2ccccc12`, the pIC50 in the test on U-937 [1] was 4.15; with K562, 4.03.

In the case of `C=C(c1c(-c2ccc(OC)c(OC)c2)[nH]c2ccccc12)c1c(-c2ccc(OC)c(OC)c2)[nH]c2ccccc12`, the pIC50 in the test with U-937 [1] and in the test with K562 was below 4.00 throughout.

As to `C=C(c1c(-c2cccc(Cl)c2)[nH]c2ccccc12)c1c(-c2cccc(Cl)c2)[nH]c2ccccc12`, the pIC50 was 4.33 in the test with U-937 [1] and 4.39 in the test on K562.

On to `C=C(c1c(-c2ccccc2)[nH]c2ccccc12)c1c(-c2ccccc2)[nH]c2ccccc12`, for which the pIC50 with U-937 [1] and in the test with K562 was below 4.00 throughout.
